Results on 9 compounds are retold here after ChEMBL document CHEMBL2385063, “Identification of 2-(2-(1-naphthoyl)-8-fluoro-3,4-dihydro-1H-pyrido[4,3-b]indol-5(2H)-yl)acetic acid (setipiprant/ACT-129968), a potent, selective, and orally bioavailable chemoattractant receptor-homologous molecule expressed on Th2 cells (CRTH2) antagonist” (J Med Chem, 2013).

A short description of series [1]: Solubility of the compound in water at pH 3.8. In kind it is physicochemical. In a few lines: (§1)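 Compound was stirred in water, 60 mM citrate buffer pH 4 or 70 mM phosphate buffer pH 7 at 300 rpm, 25 °C, for 24 h. The mixture was filtered, and the filtrate concentration was measured by HPLC-UV at 250 nm against a calibration curve.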
The test system of series [2] is Rattus norvegicus. The experiment in a line: AUC(0 to last) in Wistar rat at 2 mg/kg, iv and 10 mg/kg, po. It is filed as ADME, organism-based, Plasma. The note with it: in vivo. In a few lines:
(§2)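 Male Wistar rats, three animals per experiment, given iv (0.2, 1 or 2 mg/kg) and po (2 or 10 mg/kg) doses as solutions; AUC0-last, plasma clearance, half-life and oral bioavailability derived.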

A short description of series [3]: Volume of distribution at steady state in Wistar rat at 2 mg/kg, iv and 10 mg/kg, po. In kind it is ADME, organism-based. The note with it: in vivo, read-out: Vdss. In a few lines:
(§3)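 Male Wistar rats, three animals per experiment, were dosed intravenously and orally with compound given as solutions.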

Series [4] can be described thus: Solubility of the compound in water at pH 4.3. In kind it is physicochemical. In a few lines:
as §1

The nature of series [5]: Oral bioavailability in Wistar rat at 10 mg/kg. It is filed as ADME, organism-based. The note with it: in vivo. In a few lines: as §2
Series [6] is described as follows: Plasma clearance in Wistar rat at 2 mg/kg, iv and 10 mg/kg, po. It is filed as ADME, organism-based. In a few lines:
as §2

Series [7] in a line: Half life in Wistar rat at 2 mg/kg, iv and 10 mg/kg, po. It is filed as ADME, organism-based. The following applies: in vivo. In a few lines: as §2
The nature of series [8]: Solubility of the compound in water at pH 5.7. In kind it is physicochemical. In a few lines:
(§4)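 Compound stirred in 200 μL water at 300 rpm, 25 °C, for 24 h. The biphasic mixture was vacuum-filtered. Filtrate concentration was measured by reversed-phase HPLC with UV detection at 250 nm and quantified from peak area against a calibration curve.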

Series [9] in a line: Volume of distribution at steady state in Wistar rat at 0.2 mg/kg, iv and 2 mg/kg, po. It is filed as ADME, organism-based. The following applies: in vivo, read-out: Vdss. In a few lines: as §3
Series [10] has as its system Rattus norvegicus. The experiment in a line: AUC(0 to last) in Wistar rat at 0.2 mg/kg, iv and 2 mg/kg, po. The note with it: in vivo. In kind it is ADME, organism-based, Plasma. In a few lines:
as §2

A short description of series [11]: Plasma clearance in Wistar rat at 0.2 mg/kg, iv and 2 mg/kg, po. It is filed as ADME, organism-based. In a few lines:
as §2

The nature of series [12]: Half life in Wistar rat at 0.2 mg/kg, iv and 2 mg/kg, po. It is filed as ADME, organism-based. The note with it: in vivo. In a few lines: as §2
The nature of series [13]: Oral bioavailability in Wistar rat at 2 mg/kg. In kind it is ADME, organism-based. The following applies: in vivo. In a few lines: as §2
The next series addresses CYP2D6 (Homo sapiens, UniProt P10635). The experiment in a line: Inhibition of CYP2D6 in human liver microsomes assessed as dextromethorphan O-demethylation by LC-MS/MS analysis. In kind it is ADME, Microsome. The following applies: human, liver microsomes, probe dextromethorphan (O-demethylation). A general note: Microsomes from liver hold many membrane-bound enzymes, among them those of drug oxidation.

Series [14] can be described thus: Volume of distribution at steady state in Wistar rat at 1 mg/kg, iv and 10 mg/kg, po. It is filed as ADME, organism-based. The following applies: in vivo, read-out: Vdss. In a few lines:
as §3

The target of a further series is CYP3A4 (Homo sapiens, UniProt P08684). Put plainly: Inhibition of CYP3A4 in human liver microsomes assessed as midazolam-1'-hydroxylation by LC-MS/MS analysis. The note with it: human, liver microsomes, probe midazolam (1'-hydroxylation). In kind it is ADME, Microsome.
Series [15] is described as follows: Clearance in beagle dog at 1 mg/kg, iv. In kind it is ADME, organism-based, Canis lupus familiaris. Further details: dose 1 mg/kg, route intravenous. The following applies: in vivo. In a few lines: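 Male Beagle dogs, three per experiment, given 1 mg/kg iv as a solution in 10% propylene glycol; plasma clearance determined.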
A short description of series [16]: Oral bioavailability in beagle dog at 10 mg/kg. The following applies: in vivo. In kind it is ADME, organism-based, Canis lupus familiaris. In a few lines: (§5)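 Male Beagle dogs, three per experiment, dosed orally at 10 mg/kg (with a 1 mg/kg iv arm) as solutions containing 10% propylene glycol; AUC0-last and oral bioavailability derived.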
A further series relates to Canis familiaris. Put plainly: AUC (0 to last) in beagle dog at 10 mg/kg, po. It is filed as ADME, organism-based, Canis lupus familiaris, Plasma. Also noted: time 0 - last, dose 10 mg/kg, route oral. The note with it: in vivo. In a few lines: as §5
Series [17] deals with T1, Chemoattractant receptor-homologous molecule expressed on Th2 cells (Cavia porcellus) (UniProt Q56D28).
T1 sequence (whole entry): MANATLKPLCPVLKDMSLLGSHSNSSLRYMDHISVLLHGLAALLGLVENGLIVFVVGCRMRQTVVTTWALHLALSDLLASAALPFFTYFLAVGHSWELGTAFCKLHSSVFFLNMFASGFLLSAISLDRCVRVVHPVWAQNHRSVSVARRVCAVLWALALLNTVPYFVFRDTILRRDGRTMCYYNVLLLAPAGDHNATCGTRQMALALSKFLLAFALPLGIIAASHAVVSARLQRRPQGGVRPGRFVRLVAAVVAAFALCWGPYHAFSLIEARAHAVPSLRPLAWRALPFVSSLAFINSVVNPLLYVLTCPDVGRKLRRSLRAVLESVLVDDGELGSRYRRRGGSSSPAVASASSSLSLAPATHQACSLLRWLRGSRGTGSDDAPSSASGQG
Put plainly: Partial agonist activity at guinea pig CRTH2 receptor assessed as calcium flux by cell-based FLIPR assay. In kind it is functional. (Calcium assays in cells follow changes in intracellular calcium, usually with a dye or a luminescent sensor.)

Series [18] concerns the target T2, Prostaglandin D2 receptor 2 (Mus musculus) (UniProt Q9Z2J6).
T2 sequence (whole entry): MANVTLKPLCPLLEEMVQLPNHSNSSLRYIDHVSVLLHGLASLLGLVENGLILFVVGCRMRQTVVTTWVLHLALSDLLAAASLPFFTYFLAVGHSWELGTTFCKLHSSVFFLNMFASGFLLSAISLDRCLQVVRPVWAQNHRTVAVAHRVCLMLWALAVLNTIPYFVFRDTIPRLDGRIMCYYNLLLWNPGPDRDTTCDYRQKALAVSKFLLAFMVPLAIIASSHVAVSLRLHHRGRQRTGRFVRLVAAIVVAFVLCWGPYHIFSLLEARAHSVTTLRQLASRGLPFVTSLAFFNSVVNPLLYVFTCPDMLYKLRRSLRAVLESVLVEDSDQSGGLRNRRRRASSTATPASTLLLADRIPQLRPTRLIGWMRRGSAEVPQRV
Put plainly: Partial agonist activity at mouse CRTH2 receptor assessed as calcium flux by cell-based FLIPR assay. In kind it is functional.

Series [19] in a line: Solubility of the compound in water at pH 4.9. It is filed as physicochemical. In a few lines:
as §4

Series [20] in a line: Plasma clearance in Wistar rat at 1 mg/kg, iv and 10 mg/kg, po. In kind it is ADME, organism-based. In a few lines:
as §2

The nature of series [21]: Half life in Wistar rat at 1 mg/kg, iv and 10 mg/kg, po. It is filed as ADME, organism-based. The note with it: in vivo. In a few lines:
as §2

Series [22] is described as follows: Solubility of the compound in water at pH 3.9. It is filed as physicochemical. In a few lines:
as §1

The nature of series [23]: Solubility of the compound in water. In kind it is physicochemical. In a few lines:
as §1

In brackets after ≈: the same amount, converted by molar mass. Activity calls are given as the source filed them. The calls are words filed in the database; no cut-off is given here.

CYP3A4, sequence (P08684 whole entry): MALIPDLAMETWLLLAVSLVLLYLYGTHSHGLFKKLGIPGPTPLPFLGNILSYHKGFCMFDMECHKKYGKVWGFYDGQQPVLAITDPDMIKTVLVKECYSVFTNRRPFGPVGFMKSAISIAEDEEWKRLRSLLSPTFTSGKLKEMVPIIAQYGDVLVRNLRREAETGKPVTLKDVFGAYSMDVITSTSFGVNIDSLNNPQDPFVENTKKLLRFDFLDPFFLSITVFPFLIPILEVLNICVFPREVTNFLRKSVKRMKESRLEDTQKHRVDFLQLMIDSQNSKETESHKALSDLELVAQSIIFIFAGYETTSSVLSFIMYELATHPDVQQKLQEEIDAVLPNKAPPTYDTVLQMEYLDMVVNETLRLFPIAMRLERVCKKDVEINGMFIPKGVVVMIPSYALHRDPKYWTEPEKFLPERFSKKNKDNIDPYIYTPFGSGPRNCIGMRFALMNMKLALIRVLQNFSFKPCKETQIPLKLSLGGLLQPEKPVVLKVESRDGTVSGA
CYP2D6, sequence (P10635 whole entry): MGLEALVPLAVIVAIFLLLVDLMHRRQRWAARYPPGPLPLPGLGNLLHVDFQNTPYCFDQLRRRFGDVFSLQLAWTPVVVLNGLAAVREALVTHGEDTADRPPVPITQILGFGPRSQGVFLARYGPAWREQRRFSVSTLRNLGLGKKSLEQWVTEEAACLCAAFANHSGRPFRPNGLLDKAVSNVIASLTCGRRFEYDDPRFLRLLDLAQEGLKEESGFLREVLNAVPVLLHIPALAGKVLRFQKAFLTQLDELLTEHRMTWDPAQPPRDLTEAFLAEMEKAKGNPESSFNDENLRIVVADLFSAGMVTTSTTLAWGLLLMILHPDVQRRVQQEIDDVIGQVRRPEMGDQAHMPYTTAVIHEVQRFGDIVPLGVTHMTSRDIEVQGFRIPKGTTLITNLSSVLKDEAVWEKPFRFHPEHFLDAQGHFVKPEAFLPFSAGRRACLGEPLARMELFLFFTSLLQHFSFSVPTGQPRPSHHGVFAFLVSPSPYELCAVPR

As a reminder, the solubility is the concentration that dissolves in the medium under given conditions. Read a high solubility as a readily soluble substance. `O=C(O)Cn1c2c(c3ccccc31)CN(C(=O)c1cccc(Cl)c1)CC2` came in with a solubility in [1] of 110 µg/mL (≈ 298 µM).
By bioavailability is commonly meant dose-corrected exposure relative to a reference, in per cent. Low readings indicate little systemic uptake, high ones much systemic uptake. A word on the half-life: it is how long it takes for the measured level to halve. Read a low half-life as fast loss. On to `CCc1ccc(-c2ccc(C(=O)N3CCc4c(c5ccccc5n4CC(=O)O)C3)cc2)cc1`, for which the AUClast with Rattus norvegicus [2] is 171 ng·h/mL. In addition, the Vd in series [3] worked out at 0.4 L/kg. In addition, the solubility in series [4] was 2 µg/mL (≈ 4.56 µM). Moreover, the bioavailability in series [5] amounted to 4%. The clearance in series [6] is 35 mL/min/kg. Also, the half-life in series [7] was 0.5 h.
In series [8], `O=C(O)Cn1c2c(c3cc(F)ccc31)CN(C(=O)Cc1cccc3ccccc13)CC2` showed a solubility of 28 µg/mL (≈ 67.2 µM).
Consider `O=C(O)Cn1c2c(c3cc(F)ccc31)CN(C(=O)Cc1c[nH]c3ccccc13)CC2`, for which the Vd in [9] came to 0.4 L/kg. The compound further returned an AUClast with Rattus norvegicus [10] of 62 ng·h/mL. For the same compound, the solubility in series [1] was 45 µg/mL (≈ 111 µM). The clearance in series [11] came out at 11 mL/min/kg. In addition, in series [12], the half-life was 1.2 h. For the same compound, in [13], the bioavailability was determined as 2%.
For orientation: IC50 means the concentration at which inhibition is half-maximal. As for `O=C(O)Cn1c2c(c3ccccc31)CN(C(=O)c1ccccc1)CC2`, the solubility in [4] is 64 µg/mL (≈ 191 µM). The IC50 on CYP2D6 and at CYP3A4 was over 50 µM in each case. In addition, the Vd in series [14] was 0.4 L/kg.
Take `O=C(O)Cn1c2c(c3cc(F)ccc31)CN(C(=O)c1cccc3ccccc13)CC2` [SETIPIPRANT]: the clearance in series [15] and in series [6] was 1.3 mL/min/kg throughout. Besides, the bioavailability worked out at 55% in [16] and 44% in series [5]. Moreover, the AUClast with Rattus norvegicus [2] worked out at 58500 ng·h/mL; with Canis familiaris it was 91100 ng·h/mL. Further, the Vd in [3] was 0.4 L/kg. Further, the outcome in series [17] and in series [18] was Active. Besides, the concentration in solution in [4] (solubility) was 50 µg/mL (≈ 124 µM). In [7], this compound had a half-life of 6 h.
As for `O=C(O)Cn1c2c(c3cc(F)ccc31)CN(C(=O)c1cccc(Cl)c1)CC2`, the figures for the clearance in series [15] and in [20] were 11 mL/min/kg and 5.9 mL/min/kg, respectively. Also, the bioavailability in series [16] amounted to 64%; in series [5], 23%. In addition, the AUClast in the series with Canis familiaris is 9620 ng·h/mL. In [19], this compound yielded a solubility of 25 µg/mL (≈ 64.6 µM). The outcome in [17] and in series [18] was Active. In addition, the Vd in series [14] is 0.4 L/kg. In series [21], the half-life is 2.3 h.
For the compound `O=C(O)Cn1c2c(c3cc(F)ccc31)CN(C(=O)c1cccs1)CC2`, the clearance in series [20] stood at 36 mL/min/kg. The bioavailability in series [5] stood at 5%. Moreover, in series [14], the Vd is 0.4 L/kg. Moreover, the solubility in series [22] came to 50 µg/mL (≈ 140 µM). The compound further gave a half-life in series [21] of 0.6 h.
`O=C(O)Cn1c2c(c3ccccc31)CN(C(=O)c1cccc3ccccc13)CC2`: the outcome in series [17] and in [18] was Active. The same compound yielded a clearance in series [20] of 1.1 mL/min/kg. Besides, in series [5], the bioavailability turned out to be 36%. Also, the solubility in series [23] turned out to be 335 µg/mL (≈ 871 µM). The Vd in [14] was 0.4 L/kg. This compound had a half-life in series [21] of 5.8 h.
